A short description of assay [1]: Antioxidant activity assessed as ABTS radical scavenging activity after 30 mins. Format: functional.
Assay [2] concerns the target T1, Peroxisome proliferator-activated receptor alpha (Homo sapiens, UniProt Q07869).
T1 sequence (Q07869 whole entry): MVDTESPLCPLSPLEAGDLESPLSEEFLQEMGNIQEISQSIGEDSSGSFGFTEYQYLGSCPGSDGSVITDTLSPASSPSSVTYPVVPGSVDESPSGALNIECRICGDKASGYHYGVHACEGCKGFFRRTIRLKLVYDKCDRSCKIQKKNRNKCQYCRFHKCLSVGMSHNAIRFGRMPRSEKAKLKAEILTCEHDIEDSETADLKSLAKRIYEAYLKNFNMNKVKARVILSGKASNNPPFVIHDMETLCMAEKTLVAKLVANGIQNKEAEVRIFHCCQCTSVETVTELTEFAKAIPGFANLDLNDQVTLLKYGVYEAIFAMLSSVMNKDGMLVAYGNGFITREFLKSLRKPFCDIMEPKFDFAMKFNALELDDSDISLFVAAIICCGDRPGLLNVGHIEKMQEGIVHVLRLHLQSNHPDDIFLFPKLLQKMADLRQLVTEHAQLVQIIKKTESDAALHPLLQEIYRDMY
Description: Agonist activity at GAL4-fused PPARalpha LBD (unknown origin) expressed in HEK293 cells assessed as receptor transactivation after 18 hrs by dual luciferase reporter gene assay. Format: cell-based. Background: Reporter assays use an easily measured gene product as a stand-in for the process of interest.

Assay [3] deals with T2, Peroxisome proliferator-activated receptor gamma (Homo sapiens, UniProt P37231).
T2 sequence (P37231 whole entry): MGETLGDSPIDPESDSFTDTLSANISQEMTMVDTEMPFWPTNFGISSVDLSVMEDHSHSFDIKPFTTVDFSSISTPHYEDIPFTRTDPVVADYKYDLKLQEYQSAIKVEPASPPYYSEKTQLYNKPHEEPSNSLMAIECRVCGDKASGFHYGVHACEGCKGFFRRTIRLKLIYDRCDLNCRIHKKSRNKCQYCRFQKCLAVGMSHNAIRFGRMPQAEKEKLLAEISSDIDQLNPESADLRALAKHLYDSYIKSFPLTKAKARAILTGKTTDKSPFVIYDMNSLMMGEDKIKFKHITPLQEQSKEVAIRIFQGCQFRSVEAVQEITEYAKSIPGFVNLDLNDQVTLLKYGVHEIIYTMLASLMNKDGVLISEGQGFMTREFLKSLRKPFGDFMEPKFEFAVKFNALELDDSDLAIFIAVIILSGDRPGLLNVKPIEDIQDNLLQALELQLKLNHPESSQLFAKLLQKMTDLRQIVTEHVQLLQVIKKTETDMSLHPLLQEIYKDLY
Description: Agonist activity at GAL4-fused PPARgamma LBD (unknown origin) expressed in HEK293 cells assessed as receptor transactivation after 18 hrs by dual luciferase reporter gene assay. Type of assay: cell-based.

In assay [4] the target is T3, Peroxisome proliferator-activated receptor gamma (Homo sapiens) (UniProt P37231).
T3 sequence (whole entry): T2 sequence (P37231 whole entry)
Description: Agonist activity at GAL4-fused PPARgamma LBD (unknown origin) expressed in HEK293 cells assessed as receptor transactivation at 10 uM after 18 hrs by dual luciferase reporter gene assay. Type of assay: cell-based. An outline of the steps: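 HEK293 grown in DMEM/10% FBS to 70–80% confluence, plated, switched to FCS-free medium, transiently transfected per well with GAL4-PPARγLBD plasmid (30 ng), reporter (50 ng), renilla normalization vector (20 ng) and pGEM carrier (40 ng). Ligand added 8 h post-transfection for 18 h; firefly and renilla luciferase read by dual-luciferase kit; activation expressed as fold.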

Where only a bound is given, the exact number is not on record here.

The source of these data is ChEMBL document CHEMBL4190239, “A novel structural class of coumarin-chalcone fibrates as PPARα/γ agonists with potent antioxidant activities: Design, synthesis, biological evaluation and molecular docking studies” (Eur J Med Chem, 2017).

The term IC50 denotes the concentration that inhibits the measured activity by half. By EC50 is commonly meant the concentration that produces a half-maximal response.

`CC(C)(Oc1ccc(C(=O)c2cc3ccccc3oc2=O)cc1)C(=O)O`: the IC50 in assay [1] is over 100 µM. For the same molecule, the half-maximal effective concentration (EC50) in assay [2] (read-out: EC50) is 11 µM; in assay [3] (read-out: EC50), 3.67 µM.

As for `CCOC(=O)C(C)(C)Oc1ccc(C(=O)c2cc3cc(C)ccc3oc2=O)cc1`, the half-maximal inhibitory concentration (IC50) in assay [1] stood at 8.51 µM. Besides, in assay [4], the fold change (FC) turned out to be 1.01.

Consider `CCOC(=O)C(C)(C)Oc1ccc(C(=O)c2cc3c(ccc4ccccc43)oc2=O)cc1`, for which the concentration for half-maximal inhibition (IC50) in assay [1] is over 100 µM. In addition, the fold change (FC) in assay [4] amounted to 0.83.

For `CCOC(=O)C(C)(C)Oc1ccc(C(=O)c2cc3cc(N)ccc3oc2=O)cc1`, the IC50 in assay [1] is over 100 µM. Moreover, the half-maximal effective concentration (EC50) entry in assay [2] (hek293) and in assay [3] (hek293) was “Not Active” each time.

In the case of `CCOC(=O)C(C)(C)Oc1ccc(C(=O)c2cc3cc(C(C)(C)C)cc(C(C)(C)C)c3oc2=O)cc1`, the half-inhibitory concentration (IC50) in assay [1] was over 100 µM. In addition, in assay [4], the fold change (FC) was 0.81.

As for `CCOC(=O)C(C)(C)Oc1ccc(C(=O)C2Cc3cc(OC)c(OC)cc3OC2=O)cc1` (stereo not given), in assay [1], the IC50 was 17.1 µM. Further, the fold change (FC) in assay [4] came to 0.9.

As for `Cc1ccc2oc(=O)c(C(=O)c3ccc(OC(C)(C)C(=O)O)cc3)cc2c1`, in assay [1], the IC50 is over 100 µM. Besides, in assay [4], the fold change (FC) stood at 1.04.

With `CCOC(=O)C(C)(C)Oc1ccc(C(=O)C2Cc3cc(C)ccc3OC2=O)cc1` (stereo not given), the IC50 in assay [1] was 10.3 µM. Further, the fold change (FC) in assay [4] came to 0.8.

Regarding `CCOC(=O)C(C)(C)Oc1ccc(C(=O)c2cc3cc(Cl)ccc3oc2=O)cc1`, the IC50 in assay [1] was over 100 µM. In assay [4], the fold change (FC) worked out at 0.95.

Take `CCOC(=O)C(C)(C)Oc1ccc(C(=O)c2cc3cc(F)ccc3oc2=O)cc1`: in assay [1], the IC50 is over 100 µM. The EC50 result in assay [2] (hek293) and in assay [3] (hek293) was “Not Active” throughout.

For `CCOC(=O)C(C)(C)Oc1ccc(C(=O)c2cc3cc(OC)c(OC)cc3oc2=O)cc1`, the 50% inhibitory concentration (IC50) in assay [1] is over 100 µM. Further, the fold change (FC) in assay [4] was 1.01.

`CCOC(=O)C(C)(C)Oc1ccc(C(=O)C2Cc3c(ccc4ccccc34)OC2=O)cc1` (stereo not given): the 50% inhibitory concentration (IC50) in assay [1] is 15 µM. In addition, the fold change (FC) in assay [4] stood at 1.05.

In the case of `CC(C)(Oc1ccc(C(=O)c2cc3c(ccc4ccccc43)oc2=O)cc1)C(=O)O`, in assay [1], the half-inhibitory concentration (IC50) is over 100 µM. Moreover, the EC50 result is “Not Active” in assay [2] (hek293) and 56.7 µM in assay [3] (read-out: EC50).

As to `Cc1c(C)c2c(c(C)c1O)CCC(C)(C(=O)O)O2` (stereo not given) [TROLOX], the half-maximal inhibitory concentration (IC50) in assay [1] worked out at 24.8 µM.

Regarding `CCOC(=O)C(C)(C)Oc1ccc(C(=O)c2cc3ccccc3oc2=O)cc1`, in assay [1], the concentration for half-maximal inhibition (IC50) is over 100 µM. Moreover, the EC50 in assay [2] (read-out: EC50) is 12.7 µM; in assay [3] (read-out: EC50), 5.19 µM.

`CCOC(=O)C(C)(C)Oc1ccc(C(=O)C2Cc3ccccc3OC2=O)cc1` (stereo not given): the IC50 in assay [1] is 9.4 µM. Also, the 50% effective concentration (EC50) result in assay [2] (hek293) was “Not Active”; in assay [3] (read-out: EC50), 39.7 µM.

With `CCOC(=O)C(C)(C)Oc1ccc(C(=O)c2cc3cc([N+](=O)[O-])ccc3oc2=O)cc1`, the 50% inhibitory concentration (IC50) in assay [1] was 18.6 µM. Further, the half-maximal effective concentration (EC50) came out at 6.99 µM in assay [2] (read-out: EC50) and 0.91 µM in assay [3] (read-out: EC50).
